Data: ChEMBL document CHEMBL1124220 (J Med Chem, 1988)
Starred links: 1 amine or outer side, 2 acyl side, 3 side chain; linkers in the order of their positions; H or OH if unused. Non-standard residues stand in square brackets, D forms with d. Residues, ends and D or L forms follow the SMILES beside them. Ala(imidazol-2-yl) = N[C@@H](Cc1ncc[nH]1)C(=O)O; X2 = O=C([C@H](CCc1ncc[nH]1)N[*:1])[*:2]; Phe(4-NH2) = Nc1ccc(C[C@H](N)C(=O)O)cc1; 3Thi = N[C@@H](Cc1ccsc1)C(=O)O; Aib = CC(C)(N)C(=O)O; Sar = CNCC(=O)O

Legend:
[1] = organism: Oryctolagus cuniculus; experiment: In vitro agonist angiotensin II like activity was measured in the rabbit aorta strip assay; assay type: functional
Summary of the method: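 Isolated rabbit aortic strips in vitro. Agonist (AII-like) activity expressed as percent of the activity of AII.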

[2] = tested on: Rattus norvegicus; experiment: In vivo agonist angiotensin II like activity was measured in rat blood pressure assay; assay type: functional; set-up: concentration or dose not given beside the values
Summary of the method: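 Rat blood pressure in vivo. Residual AII-like activity read as the pressor rise (mmHg) after a 1-μg intravenous bolus of compound. Mean of at least five tests with standard error.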

| SMILES | Activity [1] | Activity [2] |
| --- | --- | --- |
| CC[C@H](C)[C@H](NC(=O)[C@@H]1CCCN1C(=O)[C@@H](Cc1c[nH]cn1)NC(=O)[C@@H](NC(=O)[C@H](Cc1ccc(O)cc1)NC(=O)[C@@H](NC(=O)[C@H](CCCN=C(N)N)NC(=O)CNC)C(C)C)[C@@H](C)CC)C(=O)O | 0% |  |
| CC[C@H](C)[C@H](NC(=O)[C@H](Cc1ccc(O)cc1)NC(=O)[C@@H](NC(=O)[C@H](N)CCCCN)C(C)C)C(=O)N[C@@H](Cc1c[nH]cn1)C(=O)N1CCC[C@H]1C(=O)N[C@@H](Cc1ccccc1)C(=O)O |  | 23% |
| CC[C@H](C)[C@H](NC(=O)[C@H](Cc1ccc(O)cc1)NC(=O)[C@@H](NC(=O)[C@@H](N)CCCN)C(C)C)C(=O)N[C@@H](Cc1c[nH]cn1)C(=O)N1CCC[C@H]1C(=O)N[C@@H](Cc1ccccc1)C(=O)O |  | 3% |
| CC[C@H](C)[C@H](NC(=O)[C@H](Cc1ccc(O)cc1)NC(=O)[C@@H](NC(=O)[C@H](N)CCCN)C(C)C)C(=O)N[C@@H](Cc1c[nH]cn1)C(=O)N1CCC[C@H]1C(=O)N[C@@H](Cc1ccccc1)C(=O)O |  | 23% |
| CC[C@H](C)[C@H](NC(=O)[C@H](Cc1ccc(O)cc1)NC(=O)[C@@H](NC(=O)[C@H](CCCN=C(N)N)NC(=O)[C@@H](N)CC(=O)O)C(C)C)C(=O)N[C@@H](Cc1cncn1C)C(=O)N1CCC[C@H]1C(=O)N[C@@H](Cc1ccccc1)C(=O)O |  | 0.05% |
| CC[C@H](N)C(=O)N[C@H](C(=O)N[C@@H](Cc1ccc(O)cc1)C(=O)N[C@H](C(=O)N[C@@H](Cc1c[nH]cn1)C(=O)N1CCC[C@H]1C(=O)N[C@@H](Cc1ccccc1)C(=O)O)[C@@H](C)CC)C(C)C |  | 0.92% |
| CC[C@H](C)[C@H](NC(=O)[C@H](Cc1ccc(O)cc1)NC(=O)[C@@H](NC(=O)[C@@H](N)CCCCN)C(C)C)C(=O)N[C@@H](Cc1c[nH]cn1)C(=O)N1CCC[C@H]1C(=O)N[C@@H](Cc1ccccc1)C(=O)O |  | 3% |
| CC[C@H](C)[C@H](NC(=O)[C@H](Cc1ccc(O)cc1)NC(=O)[C@@H](NC(=O)[C@@H](C)N)C(C)C)C(=O)N[C@@H](Cc1c[nH]cn1)C(=O)N1CCC[C@H]1C(=O)N[C@@H](Cc1ccccc1)C(=O)O |  | 48% |
| CC[C@H](C)[C@H](NC(=O)[C@H](Cc1ccc(O)cc1)NC(=O)[C@@H](NC(=O)[C@H](C)N)C(C)C)C(=O)N[C@@H](Cc1c[nH]cn1)C(=O)N1CCC[C@H]1C(=O)N[C@@H](Cc1ccccc1)C(=O)O |  | 3% |
| CC[C@H](C)[C@H](NC(=O)[C@H](Cc1ccc(O)cc1)NC(=O)[C@@H](NC(=O)[C@H](N)CCCCN=C(N)N)C(C)C)C(=O)N[C@@H](Cc1c[nH]cn1)C(=O)N1CCC[C@H]1C(=O)N[C@@H](Cc1ccccc1)C(=O)O |  | 11% |
| CC[C@H](C)[C@H](NC(=O)[C@@H]1CCCN1C(=O)[C@H](Cc1c[nH]cn1)NC(=O)[C@@H](NC(=O)[C@H](Cc1ccc(O)cc1)NC(=O)[C@@H](NC(=O)[C@H](C)N)C(C)C)[C@@H](C)CC)C(=O)O | 0% |  |
| CC[C@H](C)[C@H](NC(=O)[C@H](Cc1ccc(O)cc1)NC(=O)[C@@H](NC(=O)[C@H](CCCN=C(N)N)NC(=O)[C@@H](N)CC(=O)O)C(C)C)C(=O)N[C@@H](Cc1cn(C)cn1)C(=O)N1CCC[C@H]1C(=O)N[C@@H](Cc1ccccc1)C(=O)O |  | 5% |
| CC[C@H](C)[C@H](NC(=O)[C@H](Cc1ccc(O)cc1)NC(=O)[C@@H](NC(=O)[C@H](CCCN=C(N)N)NC(=O)[C@@H](N)CC(=O)O)C(C)C)C(=O)N[C@@H](C)C(=O)N1CCC[C@H]1C(=O)N[C@@H](Cc1ccccc1)C(=O)O (H-DRVYIAPF-OH) |  | 0.8% |
| CC[C@H](C)[C@H](NC(=O)[C@H](Cc1ccc(O)cc1)NC(=O)[C@@H](NC(=O)[C@H](CCCN=C(N)N)NC(=O)[C@@H](N)CC(=O)O)C(C)C)C(=O)N[C@@H](Cc1ccccc1)C(=O)N1CCC[C@H]1C(=O)N[C@@H](Cc1ccccc1)C(=O)O (H-DRVYIFPF-OH) |  | 5.1% |
| CC[C@H](C)[C@H](NC(=O)[C@H](Cc1ccc(O)cc1)NC(=O)[C@@H](NC(=O)[C@H](CCCN=C(N)N)NC(=O)[C@@H](N)CC(=O)O)C(C)C)C(=O)N[C@@H](Cc1ccsc1)C(=O)N1CCC[C@H]1C(=O)N[C@@H](Cc1ccccc1)C(=O)O (H-DRVYI[3Thi]PF-OH) |  | 19.3% |
| CC[C@H](C)[C@H](NC(=O)[C@H](Cc1ccc(O)cc1)NC(=O)[C@@H](NC(=O)[C@H](CCCN=C(N)N)NC(=O)[C@@H](N)CC(=O)O)C(C)C)C(=O)N[C@@H](Cc1ncc[nH]1)C(=O)N1CCC[C@H]1C(=O)N[C@@H](Cc1ccccc1)C(=O)O (H-DRVYI[Ala(imidazol-2-yl)]PF-OH) |  | 0.4% |
| CC[C@H](C)[C@H](NC(=O)[C@H](Cc1ccc(O)cc1)NC(=O)[C@@H](NC(=O)[C@H](CCCN=C(N)N)NC(=O)[C@@H](N)CC(=O)O)C(C)C)C(=O)N[C@@H](Cc1ccc(N)cc1)C(=O)N1CCC[C@H]1C(=O)N[C@@H](Cc1ccccc1)C(=O)O (H-DRVYI[Phe(4-NH2)]PF-OH) |  | 0.05% |
| CC[C@H](C)[C@H](NC(=O)[C@H](Cc1ccc(O)cc1)NC(=O)[C@@H](NC(=O)[C@H](CCCN=C(N)N)NC(=O)[C@@H](N)CC(=O)O)C(C)C)C(=O)N[C@@H](CCc1ncc[nH]1)C(=O)N1CCC[C@H]1C(=O)N[C@@H](Cc1ccccc1)C(=O)O (H-DRVYI[X2]PF-OH) |  | 0.05% |
| CC[C@H](C)[C@H](NC(=O)[C@H](Cc1ccc(O)cc1)NC(=O)[C@@H](NC(=O)[C@H](CCCN=C(N)N)NC(=O)[C@@H](N)CC(N)=O)C(C)C)C(=O)N[C@@H](Cc1c[nH]cn1)C(=O)N1CCC[C@H]1C(=O)N[C@@H](Cc1ccccc1)C(=O)O (H-NRVYIHPF-OH) |  | 4% |
| CC[C@H](C)[C@H](NC(=O)[C@@H]1CCCN1C(=O)[C@H](Cc1c[nH]cn1)NC(=O)[C@@H](NC(=O)[C@H](Cc1ccc(O)cc1)NC(=O)[C@@H](NC(=O)C(C)(C)N)C(C)C)[C@@H](C)CC)C(=O)O (H-[Aib]VYIHPI-OH) | 0% |  |
| CC[C@H](C)[C@H](NC(=O)[C@H](Cc1ccc(O)cc1)NC(=O)[C@@H](NC(=O)[C@H](CCCN=C(N)N)NC(=O)CNC)C(C)C)C(=O)N[C@@H](CC(=O)O)C(=O)N1CCC[C@H]1C(=O)N[C@H](C(=O)O)[C@@H](C)O (H-[Sar]RVYIDPT-OH) | 0% |  |
| CC[C@H](C)[C@H](NC(=O)[C@H](Cc1ccc(O)cc1)NC(=O)[C@@H](NC(=O)[C@H](CCCN=C(N)N)NC(=O)CNC)C(C)C)C(=O)N[C@@H](Cc1c[nH]cn1)C(=O)N1CCC[C@H]1C(=O)N[C@H](C(=O)O)[C@@H](C)O (H-[Sar]RVYIHPT-OH) | 0.6% |  |
| CC[C@H](C)[C@H](NC(=O)[C@@H]1CCCN1C(=O)[C@H](CCCCN)NC(=O)[C@@H](NC(=O)[C@H](Cc1ccc(O)cc1)NC(=O)[C@@H](NC(=O)[C@H](CCCN=C(N)N)NC(=O)CNC)C(C)C)[C@@H](C)CC)C(=O)O (H-[Sar]RVYIKPI-OH) | 0% |  |
| CC[C@H](C)[C@H](NC(=O)[C@H](Cc1ccc(O)cc1)NC(=O)[C@@H](NC(=O)CN(C)C(=O)CNC)C(C)C)C(=O)N[C@@H](Cc1c[nH]cn1)C(=O)N1CCC[C@H]1C(=O)N[C@H](C(=O)O)[C@@H](C)O (H-[Sar][Sar]VYIHPT-OH) | 0% |  |
| CC[C@H](C)[C@H](NC(=O)[C@H](Cc1ccc(O)cc1)NC(=O)[C@@H](NC(=O)[C@@H](N)CCCN=C(N)N)C(C)C)C(=O)N[C@@H](Cc1c[nH]cn1)C(=O)N1CCC[C@H]1C(=O)N[C@@H](Cc1ccccc1)C(=O)O (stereo in doubt; 5) | 47.4% | 15% |
